Here are results for six compounds from article PMC4369925 (Current molecular medicine, 2014).

The IC50 is the concentration that gives 50% inhibition. Read a low IC50 as greater potency.

Residues, ends and D or L forms follow the SMILES beside them.

Assay [1] has as its target T1, rPRCP1 (Homo sapiens, UniProt P42785).
T1 sequence (P42785 46-496): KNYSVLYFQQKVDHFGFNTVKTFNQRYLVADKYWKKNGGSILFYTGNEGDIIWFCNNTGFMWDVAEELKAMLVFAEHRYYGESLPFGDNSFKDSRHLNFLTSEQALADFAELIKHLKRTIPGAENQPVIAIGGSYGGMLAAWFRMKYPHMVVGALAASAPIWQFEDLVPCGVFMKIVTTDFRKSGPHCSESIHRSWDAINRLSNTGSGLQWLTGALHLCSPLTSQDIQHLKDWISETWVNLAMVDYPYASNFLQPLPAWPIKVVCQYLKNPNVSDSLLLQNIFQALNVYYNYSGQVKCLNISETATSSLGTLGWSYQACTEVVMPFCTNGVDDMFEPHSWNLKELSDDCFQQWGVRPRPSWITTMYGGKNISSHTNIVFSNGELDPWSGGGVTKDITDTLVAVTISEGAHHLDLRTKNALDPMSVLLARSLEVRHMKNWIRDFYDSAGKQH
Briefly: Peptide inhibition of rPRCP1 hydrolysis of APpNA. The assay is classed as biochemical. The gist of the method: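 Recombinant PRCP1 hydrolysis of APpNA was measured at 37°C with sub-saturating substrate relative to Km. The initial hydrolysis rate was read at 405 nm in triplicate. Percent inhibition = [1 − (sample − blank)/(total − blank)] × 100, and IC50 and inhibition type were derived from it.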

In a further assay the test system is plasma kallikrein. Briefly: Autoactivation of human plasma PK with rPKs, fluid-phase assay. Format: biochemical. The conditions noted are these: 1 h. The gist of the method: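 Recombinant PK was expressed in stably transfected HEK cells in serum-free conditioned medium, purified by S-Sepharose cation exchange (pH 5.2, NaCl gradient) and dialysed into TBS pH 7.4. Plasma PK and rPKs, 25 nM each, were incubated in triplicate for 1 h at 37°C. […], kallikrein was assayed with or without a kallikrein inhibitor using 0.5 mM S2302 for 1 h at 37°C, read at 405 nm.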

Assay [2] addresses T1, rPRCP1. Briefly: Hydrolysis of X-Pro-pNA chromogenic substrates by rPRCP1. The assay is classed as biochemical. The conditions noted are these: for ratio of Km to the Km of GPpNA: rPRCP1, X-Pro-pNA, 37°C 1 h, 405 nm, ratio <1 more selective than GPpNA. The essentials: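 Recombinant PRCP1 was expressed in Schneider 2 cells. Increasing concentrations of X-Pro-pNA substrates were incubated with it in HEPES-carbonated buffer (pH 7.1, 2 mM CaCl2, 1 mM MgCl2, 0.1% gelatin) at 37°C for 1 h in the dark; two substrates needed 24 h. pNA release was read at 405 nm. Runs were in duplicate, at least 3 times, and data were fit to Michaelis–Menten.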

The test system of another assay is rPRCP activation of PK. Briefly: rPRCP activation of PK bound to HK on microtiter plate. The assay is classed as biochemical, human. The conditions noted are these: rPRCP 3 μg, HK-coated plate, 1 h. The gist of the method: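 Plasma PK, wild-type rPK or mutant rPKs (25 nM) were added to HK-coated microtiter wells with or without recombinant PRCP in HEPES-carbonate buffer pH 7.1 for 1 h at 37°C. Some wells also received a peptide blocking PK–HK binding (0.1 mM). S2302 (0.5 mM) was then added for 1 h at 37°C and read at 405 nm; three experiments.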

Assay [3] concerns PRCP1-dependent PK activation on HPAEC. Briefly: PRCP1-dependent PK activation. The assay is classed as cell-based, human. The conditions noted are these: 25 nM rPK + 25 nM HK on HPAEC.

As to `CSCC[C@H](NC(=O)[C@H](CCC(N)=O)NC(=O)[C@H](C)NC(=O)[C@H](CCCCN)NC(=O)CNC(=O)[C@@H](N)CC(=O)O)C(=O)N[C@@H](CCC(N)=O)C(=O)N[C@@H](CO)C(=O)N1CCC[C@H]1C(=O)N[C@@H](C)C(=O)O` [DGK10] (H-DGKAQMQSPA-OH), the IC50 against rPRCP1 [1] amounted to 600 µM. As for `Cc1cc(Oc2nc(Oc3cccc(C(=N)N)c3)c(F)c(NC(C)CCc3ccccc3)c2F)c(C(=O)O)cc1N(C)C` (centres unmarked) [PF048, reference compound], the “block of autoactivation of PK (in words)” value with plasma kallikrein (100 nM inhibitor, plasma PK 25 nM + rPK mutants 25 nM) is “block”. In the case of “Ala-Pro-paranitroanilide [APpNA, reference compound]”, the “ratio of Km to the Km of GPpNA” value on rPRCP1 [2] turned out to be 0.4. For Ser-Pro-paranitroanilide [SPpNA], the “product turnover (kcat) compared with APpNA and GPpNA” value at rPRCP1 [2] (rPRCP1, Michaelis-Menten fit) is listed as “not significantly different”. The “ratio of Km to the Km of GPpNA” value at rPRCP1 [2] came to 0.23. For the same compound, at rPRCP1 [2] (rPRCP hydrolysis), the “catalytic efficiency (kcat/Km), times higher than GPpNA” value is recorded as 6-7 times. For the same compound, the “catalytic efficiency (kcat/Km), fold higher than APpNA” value at rPRCP1 [2] (rPRCP hydrolysis, printed as 'at least') was 2-3 fold. For “rPK^P637A: recombinant PK, C-terminal Pro-Ala replaced by Ala-Ala”, the “activability by rPRCP (in words)” value with rPRCP activation of PK (25 nM rPK) was “significantly more activable by rPRCP than wild type rPK”. In the assay with plasma kallikrein (plasma PK 25 nM + rPK 25 nM, S2302), the “autoactivation of plasma PK (in words)” value was “lower threshold for autoactivation”.

“wild type rPK: recombinant wild type human prekallikrein”: the “degree of activation by rPRCP relative to wild type plasma PK” value in the assay with rPRCP activation of PK (25 nM PK) is “about 66%”. Further, in assay [3], the “activation to plasma kallikrein on HPAEC (in words)” value is on record as “less than half”.
